Drawing on ChEMBL document CHEMBL1151230, “Cytotoxic triterpenoids from Acridocarpus vivy from the Madagascar rain forest” (J Nat Prod, 2004), this text covers IC50 for 9 compounds.

In brackets after ≈: the same amount, converted by molar mass.

The subject of the test is A2780. As to the kind of experiment: Cytotoxicity against human A2780 cells. The test is classed as functional, cell-based. The method in brief:
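Growth inhibition of the human ovarian cancer line A2780. IC50 is the concentration giving 50% inhibition of growth, reported in µg/mL. Actinomycin D served as positive control. Run at Virginia Polytechnic Institute following an earlier published procedure.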
In the case of `C[C@H]1[C@H](C)CC[C@]2(C(=O)O)CC[C@]3(C)C(=CC[C@@H]4[C@@]5(C)CC[C@H](O)C(C)(C)[C@@H]5CC[C@]43C)[C@H]12` [URSOLIC ACID], the midpoint of inhibition, the IC50, lay at 9.2 µg/mL (≈ 20.1 µM).

For the compound `CC1(C)C=C2[C@H]3CC[C@@H]4[C@@]5(C)CCC(=O)[C@](C)(C=O)[C@@H]5CC[C@@]4(C)[C@]3(C)CC[C@@]2(C(=O)O)CC1`, the IC50 (usually the concentration that inhibits the measured activity by half) is 0.7 µg/mL (≈ 1.49 µM).

Compound `CC(=O)O[C@@H]1CC[C@]2(C)[C@H]3CC[C@@H]4C5=CC(C)(C)CC[C@]5(C(=O)O)CC[C@@]4(C)[C@]3(C)CC[C@H]2C1(C)C` yielded an IC50 of 15.3 µg/mL (≈ 30.7 µM). `COc1cc(O)c2c(=O)cc(-c3ccc(O)c(OC)c3)oc2c1` [VELUTIN]: the IC50 is greater than 20 µg/mL. `COc1cc(O)c2c(=O)cc(-c3ccc(O)cc3)oc2c1` [GENKWANIN] yielded a concentration for half-maximal inhibition (IC50) greater than 20 µg/mL.

The compound `CC(=O)OC[C@@]1(C)C(=O)CC[C@@]2(C)[C@H]1CC[C@]1(C)[C@@H]2CC[C@@H]2C3=CC(C)(C)CC[C@]3(C(=O)O)CC[C@]21C` registered an IC50 of 11.6 µg/mL (≈ 22.6 µM). Regarding `CC1(C)C=C2[C@H]3CC[C@@H]4[C@@]5(C)CCC(=O)C(C)(C)[C@@H]5CC[C@@]4(C)[C@]3(C)CC[C@@]2(C(=O)O)CC1` [MORONIC ACID], 13.1 µg/mL (≈ 28.8 µM) corresponded to half-maximal inhibition (IC50). Then `CC1(C)C=C2[C@H]3CC[C@@H]4[C@@]5(C)CCC(=O)[C@](C)(CO)[C@@H]5CC[C@@]4(C)[C@]3(C)CC[C@@]2(C(=O)O)CC1`, with 15.9 µg/mL (≈ 33.8 µM); and `CC1(C)CC[C@]2(C(=O)O)CC[C@]3(C)C(=CC[C@@H]4[C@@]5(C)CC[C@H](O)C(C)(C)[C@@H]5CC[C@]43C)[C@@H]2C1` [OLEANOLIC_ACID], with 8 µg/mL (≈ 17.5 µM).
